Cardio protect = modulators protecting cardiomyocytes from myocardial damage; H9c2 cardiomyocytes, H2O2 injury protection, ATPLite, 2 h; protection from H2O2 cell death, % at 20 µM; actives 0.63% (n = 360,000);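 active means compounds giving at least 50% protection of heart cells from peroxide-induced death in the single-dose screen, raw or plate-pattern-corrected value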;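 further: 0% = DMSO wells with peroxide and 100% = DMSO wells without peroxide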
SENP1 inh = SENP1 (human) catalytic domain inhibition | Q9P0U3 | recombinant SENP1 catalytic domain, CyPet-SUMO1-YPet FRET cleavage | inhibition, % at 10 µM | actives 0.21% (n = 360,000) | AID 624204;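 active means inhibition at least 30% at 10 µM, raw YFP signal under a set limit, fluorescence ratio 0.5 to 1.5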;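 further: 0% = enzyme with DMSO and 100% = no enzyme wells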
Target sequence (Q9P0U3 419-644 limits assumed): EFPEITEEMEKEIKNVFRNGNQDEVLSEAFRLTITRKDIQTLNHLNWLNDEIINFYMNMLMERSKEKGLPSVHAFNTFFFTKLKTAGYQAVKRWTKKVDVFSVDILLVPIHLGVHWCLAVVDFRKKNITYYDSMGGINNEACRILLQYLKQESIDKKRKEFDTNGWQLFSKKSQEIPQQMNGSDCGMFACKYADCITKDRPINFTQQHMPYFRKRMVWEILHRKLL
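material = recombinant human SENP1 catalytic domain, His6-tagged | quantity = 20 pM enzyme | reagent = 25 nM SUMO1 FRET substrate | compound dosing = 10 µM single point, 0.5% DMSO | timing = 50 min enzyme reaction, room temperature, light-protected | detection = FRET, CFP and YFP emission | control set = no-enzyme low, enzyme-DMSO high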
FAS-TE inh = blocks the thioesterase domain of human fatty acid synthase; P49327; AID 602261; recombinant FAS-TE, OMFH fluorogenic substrate, fluorescence endpoint; inhibition, % at 15 µM; actives 0.67% (n = 360,000);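 active means compounds whose normalised, plate-corrected inhibition of enzyme fluorescence in the single-dose primary screen is 50% or more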;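 further: 0% = DMSO with enzyme and 100% = substrate without enzyme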
GRIN3A LBD mod = modulates the human NR3A ligand-binding domain | AID 1259313 | Tm shift relative to glycine control, % at 25 µM | actives 2.5% (n = 340,000) | NR3A LBD differential scanning fluorimetry, Tm shift; 0% = protein alone, 100% = glycine-bound protein;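 active means melting temperature shift of at least 10% of the positive control shift, at one fixed dose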
Arrestin-AP2 inh = blocks beta-arrestin peptide binding to AP2 adaptin. FITC-arrestin peptide / GST-AP2 beads, flow cytometry; AP2 beta2 appendage carries R879A mutation. inhibition, % at 10 µM. actives 0.31% (n = 340,000). AID 504490;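 active means inhibition above a set limit, near 3 SD of compounds lacking own fluorescence, cut at about 54% in these data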;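 further: plate controls were DMSO wells for no effect and 5 µM unlabelled arrestin peptide for full effect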
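system = GST-tagged AP2 beta2-adaptin appendage (R879A) on 4 µm glutathione beads | reagent = FITC-labelled arrestin peptide probe, 50 nM final | schedule = compound with beads 12 min RT, then probe 1 h RT | signal = HyperCyt-sampled flow cytometry, FL1 channel, ex 488/em 535 nm | read-out = percent response from loss of bead-bound FITC fluorescence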
hiPSC survival = enhancers of human iPSC single-cell survival | survival enhancement, % at 20 µM | AID 602274 | actives 0.044% (n = 360,000) | hiPSC single-cell survival, ATPlite luminescence; 100% = ROCK inhibitor wells, 0% = DMSO; in the data active means survival enhancement above about 18%;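 further: cells exposed to compounds for 16 hours before the ATP read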
Active calls of the source: *; nt = no result given. In the library only some 4% were active in any assay of this set; here they are far more common.

SMILES	Cardio protect	SENP1 inh	FAS-TE inh	GRIN3A LBD mod	Arrestin-AP2 inh	hiPSC survival
O=C(Cc1n[nH]c(=O)c2ccccc12)OCC(=O)c1ccc(F)c(F)c1	27.1	2.7	-3.2	1.0	8.0	-0.5
C[C@H](CO)N1C[C@H](C)[C@H](CN(C)Cc2ccncc2)Oc2ncc(Br)cc2C1=O	15.0	1.0	-7.9	nt	nt	-0.1
CCOC(=O)c1c(-c2ccccc2)csc1N1C(=O)Nc2ccccc2N1O	-1.4	3.6	-4.8	-1.7	20.3	-0.5
O=C(/C=C1\SC(=O)N(CC(=O)Nc2ccc(Cl)cc2)C1=O)Nc1ccc(F)cc1	-3.2	0.9	-10.3	36.0*	1.4	-1.5
COc1cccc(C(C)(O)c2nc(-c3cccc(C(C)C)c3)cs2)c1 (configuration not stated)	-19.0	1.8	27.5	nt	nt	-1.3
O=c1c(Cl)c(Cl)cnn1Cc1nnc(-c2ccccc2Br)o1	-21.3	-1.4	8.0	0.7	-8.7	25.6*
O=C(Nc1ccc(-c2nc3ccccc3o2)cc1)c1ccc(N2CCOCC2)c([N+](=O)[O-])c1	-8.5	2.7	30.3	14.2*	-10.6	-2.3
O=C(CN1CC(=O)Oc2ccccc21)OCC(=O)c1cccc(Br)c1	59.7*	3.5	-2.1	-1.4	58.3*	-1.2
Cc1cc(OCC(=O)N2CCOCC2)cc2oc(=O)c3ccccc3c12	58.9*	0.4	-1.5	-0.2	19.6	0.2
COc1ccc(/C=N/Nc2ncnc3sc(C)c(C)c23)cc1	3.9	0.5	22.3	-10.1	-8.3	-0.8
Cc1ccc(NC(=O)COC(=O)CCc2nc3ccccc3c(=O)[nH]2)cc1Cl	37.5	-2.0	1.8	-1.0	3.7	-0.8
CC(C)Nc1ncnc2c1ncn2[C@H]1CN(Cc2ccc(F)cc2)C[C@@H](CO)O1	5.1	3.1	-2.6	nt	nt	6.1
CCOC(=O)C(=O)/C(=C\N(C)C)c1onc(-c2c(Cl)cccc2Cl)c1C(=O)OC	4.3	2.1	1.1	10.8*	14.6	-0.4
COc1ccc2cc1Oc1ccc(cc1)CC1c3c(cc(OC)c4c3Oc3cc5c(cc3O4)CCNC5C2)CCN1C (configuration not stated)	-17.8	1.1	48.8	-8.3	10.0	-5.9
COc1ccc2nc(N/C(N)=N/C(=S)Nc3ccccc3)nc(C)c2c1	16.8	-3.3	15.6	18.6*	9.1	-5.1
Cc1ccc(CNC(=O)CCc2nc3ccccc3c(=O)[nH]2)cc1	50.7*	2.6	-1.0	0.0	18.3	-1.6
Cc1cc(C(=O)CN2C(=O)NC3(CCCc4sccc43)C2=O)c(C)n1-c1ccccc1 (configuration not stated)	-0.5	0.4	14.2	14.8*	29.9	-0.2
O=S(=O)(c1ccc2nc(Nc3ccccc3)ccc2c1)N1CCCCC1	1.0	-3.5	37.7	29.8*	-2.7	1.0
O=C(COc1ccc(F)cc1)Nc1nc(-c2ccccn2)cs1	58.7*	-7.2	2.9	0.2	0.1	1.8
Cn1c(=O)c2cc(NC(=S)NC3CCCCC3)ccc2n1Cc1ccc(Cl)cc1	-16.3	-4.7	10.9	nt	nt	-2.7
O=C(COC(=O)c1cnc(Cl)c(Cl)c1)NC1CCCC1	2.4	1.1	16.8	nt	nt	1.1
CC12CCC(=O)N1C(C(=O)OCC(=O)Nc1sccc1C#N)CS2 (configuration not stated)	4.9	-9.7	-7.3	-0.8	-6.2	-0.3
COc1ccccc1-c1cnc(C(O)c2ccc(C)cc2)[nH]1 (configuration not stated)	-11.1	2.2	-1.1	nt	nt	-1.0
N#C/C(=C\c1ccc(O)c(O)c1)C(=O)NCCc1ccccc1	77.2*	-57.0	1.9	-11.9	13.1	1.7
C#CCOCCOCCOCCNc1nc(N2CCN(C(=O)CCCCCCCCCCNC(=O)[C@H](CCCCN)n3cc(CCO)nn3)CC2)nc(N2CCN(C(=O)CCCCCCCCCCNC(=O)[C@H](CCCCN)n3cc(C[C@@H](C)CC)nn3)CC2)n1	nt	nt	nt	19.9*	nt	nt
SMILES	Cardio protect	SENP1 inh	FAS-TE inh	GRIN3A LBD mod	Arrestin-AP2 inh	hiPSC survival
COCCNC(=O)C[C@@H]1C[C@H]2c3cc(NC(=O)Nc4ccc(F)cc4)ccc3O[C@H]2[C@H](CO)O1	-0.3	1.3	-10.0	nt	nt	2.1
O=C(CSc1ccccc1)N/N=C/c1ccccc1O	51.0*	-5.6	-1.1	-5.9	-1.1	3.3
COc1ccc2oc(-c3ccc(NC(=O)c4ccc(N5CCOCC5)c([N+](=O)[O-])c4)cc3)nc2c1	-9.4	2.7	7.3	37.4*	-4.5	-1.6
COc1ccc(C(=O)c2c(N)sc3c2CCN(C(=O)OC(C)(C)C)C3)cc1	-3.2	-6.1	-17.6	13.1*	11.3	0.1
C#CCN1C(=O)S/C(=C/c2cc(C)n(CC)c2C)C1=O	-7.4	-52.2	3.8	33.1*	4.0	-0.9
COc1ccc(NC2=CC(=O)CC(C)(C)C2)cc1	-4.0	0.7	-2.5	15.3*	2.1	1.2
O=[N+]([O-])c1ccc(Cl)c2cccnc12	6.8	0.1	-4.3	12.2*	17.5	2.7
CCOC(=O)c1ccc(NC(=O)c2ccccc2)cc1	3.1	1.9	-1.3	-2.7	8.9	-0.9
CC1CCN(Cc2nnnn2CCCC(=O)NC(c2ccccn2)C(F)(F)F)CC1 (configuration not stated)	1.9	-4.4	-2.3	11.7*	-8.9	-0.5
COc1cc(-c2cnc3c(NC=O)cc(-c4ccsc4)cn23)cc(OC)c1OC	56.1*	-6.2	9.9	nt	nt	-0.6
O=C(Nc1cccc(Cl)c1)OCCOc1ccccc1	-14.2	2.1	31.4	15.1*	11.0	-0.1
COc1ccc(NC(=O)/C=C/c2ccc(OC)c(OC)c2)cn1	-0.6	-0.3	-1.3	-17.0	-6.3	-0.8
COc1ccc(NC(=O)C(CCCCNC(=O)OC(C)(C)C)NC(=O)OCc2ccccc2)cc1 (configuration not stated)	2.2	-0.6	-6.1	0.3	4.5	0.3
CCN(CC)c1ccc2c(-c3ccc(S(=O)(=O)O)cc3S(=O)(=O)[O-])c3ccc(=[N+](CC)CC)cc-3oc2c1	-1.4	33.6*	-72.3	-437.3	4.0	0.1
COc1ccc(-c2nn(-c3ccccc3)cc2/C=C/C(=O)OCC(=O)Nc2ccc(C#N)cc2)cc1	3.6	2.6	17.6	-18.4	1.7	-0.4
COC(=O)c1ccc(NC(=O)c2ccc(NC(=O)c3ccco3)cc2)cc1	-8.9	0.5	-3.1	25.2*	0.4	1.5
CC[C@@H](NC(=O)[C@@H](Cc1ccccc1)NC(=O)CC[C@H]1O[C@@H](n2ccc(=O)[nH]c2=O)[C@H](O)[C@@H]1O)c1ccccc1	1.6	-2.2	-1.5	nt	nt	0.9
CC1(C(=O)Nc2ccc(Cl)c(Cl)c2)CCN1C(=O)CCC1CCCC1 (configuration not stated)	-8.2	1.3	47.1	nt	nt	-0.7
N#Cc1c(-c2ccccc2)nc(-c2ccncc2)[nH]c1=O	4.0	-0.5	-2.6	-1.8	-1.9	-2.3
COc1ccc2c(c1)C(=O)O[C@@H](c1ccccc1)C[C@@H](O)C(=O)CC2	nt	2.2	-8.1	nt	nt	1.1
Cn1c(=O)[nH]c(=O)c2c1nc(SCCN1CCCCC1)n2Cc1ccccc1	20.4	2.6	-3.7	11.7*	-4.4	-0.2
CCOC1=C2CN(S(=O)(=O)c3ccc(C)cc3)[C@H](c3ccccc3)C[C@@H]2N(S(=O)(=O)c2ccccc2)[C@H](c2ccccc2)C1	3.2	3.1	28.7	nt	nt	2.2
COc1cccc(/C=N/Nc2nnc3c(n2)[nH]c2ccccc23)c1OC	11.7	-23.9	-5.4	-1.9	-6.3	-0.4
COc1ccc(-c2cc(C(=O)N/N=C/c3ccc4c(c3)OCO4)c3ccccc3n2)c(OC)c1	21.6	2.0	50.8*	-3.2	7.5	-0.2
O=C1C2C3C=CC(CC3)C2C(=O)N1c1ccc(Br)cc1 (configuration not stated)	6.2	1.3	-5.3	nt	nt	-3.1
